Four molecules from ChEMBL document CHEMBL4765233, “From Lead to Drug Candidate: Optimization of 3-(Phenylethynyl)-1H-pyrazolo[3,4-d]pyrimidin-4-amine Derivatives as Agents for the Treatment of Triple Negative Breast Cancer” (J Med Chem, 2016) can be followed below.

The structures appear in SMILES notation. Calls of active or inactive are those of the source. The rule behind the calls is not given here.

The nature of data set [1]: Acute toxicity in Sprague-Dawley rat assessed as histopathological changes in lungs at 100 mg/kg, po administered as single dose measured after 24 hrs by H and E staining based light microscope analysis. To be noted: in vivo. In kind it is organism-based. The gist of the method: (§1)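 Sprague-Dawley rats received a single oral dose of 100 mg/kg in sterile water with 25% (v/v) PEG400 plus 5% DMSO. Organs were examined by histology and immunohistochemistry for pathological changes. Behaviour and side effects were checked daily.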

A short description of data set [2]: Acute toxicity in Sprague-Dawley rat assessed as histopathological changes in spleen at 100 mg/kg, po administered as single dose measured after 24 hrs by H and E staining based light microscope analysis. To be noted: in vivo. In kind it is organism-based. The gist of the method: as §1
Data set [3] is described as follows: Acute toxicity in Sprague-Dawley rat assessed as histopathological changes in kidney at 100 mg/kg, po administered as single dose measured after 24 hrs by H and E staining based light microscope analysis. It is filed as organism-based. As to conditions: in vivo. The gist of the method:
as §1

Data set [4] can be described thus: Acute toxicity in Sprague-Dawley rat assessed as histopathological changes in heart at 100 mg/kg, po administered as single dose measured after 24 hrs by H and E staining based light microscope analysis. In kind it is organism-based. To be noted: in vivo. The gist of the method: as §1
The nature of data set [5]: Acute toxicity in Sprague-Dawley rat assessed as histopathological changes in liver at 100 mg/kg, po administered as single dose measured after 24 hrs by H and E staining based light microscope analysis. In kind it is organism-based. As to conditions: in vivo. In a few lines: as §1
Data set [6] relates to MDA-MB-231. The experiment in a line: Antimigratory activity against human MDA-MB-231 cells assessed as inhibition of cell migration at 0.3 uM incubated for 20 hrs by wound healing assay. It is filed as functional, cell-based. The gist of the method:
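MDA-MB-231 monolayer grown to confluence, scratched with a sterile pipet tip, rinsed with physiological saline, then given DMEM containing vehicle or compound. Wound imaged after 20 h to assess migration.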

The subject of data set [7] is MDA-MB-231. The experiment in a line: Induction of apoptosis in human MDA-MB-231 cells assessed as live cells at 0.1 uM incubated for 24 hrs by annexin V-FITC and propidium iodide staining based flow cytometry analysis (reference value: 96.95 %). It is filed as functional.
The test system of data set [8] is MDA-MB-435. The data set is described as follows: Antitumor activity against human MDA-MB-435 cells xenografted in SCID mouse assessed as tumor growth inhibition at 40 mg/kg, po QD for 21 days and measured every 3 days. It is filed as functional. As to conditions: dose 40.0 mg/kg/day, time 21.0 day. The gist of the method:
(§2)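 SCID mice (5−6 weeks) injected subcutaneously with 100 μL of cells at 5 × 10^7/mL. At 150−200 mm3 mice randomized, 6 per group. Oral compounds given in water with 25% PEG400 plus 5% DMSO; paclitaxel given 10 mg/kg/week iv. Tumor volume a×b²/2 and body weight measured every 3 days. Inhibition rate (c−d)/c×100% against vehicle control.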
Background: A xenograft is tissue or cells of one species grown in another, often human tumour cells in immunodeficient mice.

Data set [9] concerns MDA-MB-231. The data set is described as follows: Induction of apoptosis in human MDA-MB-231 cells assessed as late apoptotic cells at 0.1 uM incubated for 24 hrs by annexin V-FITC and propidium iodide staining based flow cytometry analysis (reference value: 0.85 %). It is filed as functional.
Data set [10] concerns MDA-MB-231. The experiment in a line: Induction of apoptosis in human MDA-MB-231 cells assessed as necrotic cells at 0.1 uM incubated for 24 hrs by annexin V-FITC and propidium iodide staining based flow cytometry analysis (reference value: 0.2 %). It is filed as functional.
The test system of data set [11] is MDA-MB-231. The data set is described as follows: Antiproliferative activity against human MDA-MB-231 cells assessed as reduction in cell viability incubated for 72 hrs by MTT assay. In kind it is functional, cell-based. To be noted: MDA-MB-231, 72 h. In a few lines:
(§3)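 MTT viability assay. ATCC cell lines were grown in designated medium with 10% FBS at 37 °C, 5% CO2. Cells seeded at 1500−30000 per well and incubated 24 h, then exposed to compound (0−10 μg/mL) for 72 h. MTT added for 2−4 h. Formazan dissolved in DMSO (adherent) or acidified SDS overnight (suspension), absorbance read at 570 nm. Triplicates; IC50 calculated.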
In general terms: Tetrazolium assays rely on reduction of a dye to a coloured formazan, in cell work by metabolically active cells.

Data set [12] deals with HepG2. The data set is described as follows: Antiproliferative activity against human HepG2 cells assessed as reduction in cell viability incubated for 72 hrs by MTT assay. It is filed as ADME, cell-based. As to conditions: HepG2, 72 h.
Data set [13] in a line: Toxicity in SCID mouse xenografted with MDA-MB-231 cells assessed as change in body weight at 40 mg/kg, po qd for 21 days and measured every 3 days. In kind it is organism-based. As to conditions: in vivo, 504 h, dose 40 mg/kg/day, time 21 day. The gist of the method:
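Exponential-phase cells washed and injected subcutaneously (5 × 10^6 cells in 100 μL) into 5–6-week SCID mice. At 150–200 mm3, mice randomised to groups of 6. Oral dosing daily in water with 25% PEG400 and 5% DMSO; paclitaxel 10 mg/kg weekly by tail vein. Body weight measured every 3 days and side effects checked daily.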

In data set [14] the test system is MDA-MB-231. The data set is described as follows: Inhibition of Fra1 phosphorylation in human MDA-MB-231 cells at 0.03 to 0.3 uM incubated for 20 hrs by Western blot analysis. In kind it is functional, cell-based. To be noted: dose 0.03-0.3 µM. The gist of the method: (§4)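 MDA-MB-231 cells treated with a series of concentrations for 20 h at 37 °C. Cells washed with ice-cold saline and lysed in RIPA buffer with protease cocktail. Lysates cleared at 12000 rpm for 10 min at 4 °C and protein quantified by Bradford. Equal protein separated by SDS-PAGE, transferred to PVDF and probed with antibodies.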
(In general: Immunoblotting shows a protein as a band on a membrane.)

Data set [15] relates to MDA-MB-231. The data set is described as follows: Inhibition of colony formation in human MDA-MB-231 cells at 0.1 uM treated for 12 days by crystal violet staining based visual analysis. In kind it is functional, cell-based. To be noted: time 12.0 day. In a few lines:
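MDA-MB-231 cells seeded at 5000 per well in six-well plates and treated the next day, with drug-containing medium replaced every 4 days. After 12 days, colonies fixed with methanol and stained with crystal violet, then photographed.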

Data set [16] has as its system MDA-MB-231. The experiment in a line: Increase in cleaved caspase-3 level in human MDA-MB-231 cells at 0.03 to 0.3 uM incubated for 20 hrs by Western blot analysis. In kind it is functional, cell-based. As to conditions: dose 0.03-0.3 µM. In a few lines: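 MDA-MB-231 cells given a concentration series for 20 h at 37 °C. Cells lysed in RIPA with protease cocktail, cleared at 12000 rpm, 4 °C. Protein quantified by Bradford, equal amounts run on SDS-PAGE, transferred to PVDF and immunoblotted.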

Data set [17] relates to MDA-MB-231. The experiment in a line: Induction of apoptosis in human MDA-MB-231 cells assessed as early apoptotic cells at 0.1 uM incubated for 24 hrs by annexin V-FITC and propidium iodide staining based flow cytometry analysis (reference value: 2 %). It is filed as functional.
Data set [18] deals with MDA-MB-231. The data set is described as follows: Inhibition of Fra1 expression in human MDA-MB-231 cells at 0.03 to 0.3 uM incubated for 20 hrs by Western blot analysis. In kind it is functional, cell-based. As to conditions: dose 0.03-0.3 µM. The gist of the method:
as §4

For data set [19], the system named is MDA-MB-231. The data set is described as follows: Inhibition of MEK phosphorylation in human MDA-MB-231 cells at 0.03 to 0.3 uM incubated for 20 hrs by Western blot analysis. It is filed as cell-based. As to conditions: dose 0.03-0.3 µM. In a few lines:
as §4

Data set [20] concerns MDA-MB-231. The data set is described as follows: Inhibition of ERK phosphorylation in human MDA-MB-231 cells at 0.03 to 0.3 uM incubated for 20 hrs by Western blot analysis. In kind it is cell-based. As to conditions: dose 0.03-0.3 µM. The gist of the method: as §4
For data set [21], the system named is MDA-MB-231. The data set is described as follows: Antitumor activity against human MDA-MB-231 cells xenografted in SCID mouse assessed as tumor growth inhibition at 40 mg/kg, po qd for 21 days and measured every 3 days. It is filed as functional. The gist of the method:
as §2

For data set [22], the system named is MDA-MB-435. The experiment in a line: Antiproliferative activity against human MDA-MB-435 cells assessed as reduction in cell viability incubated for 72 hrs by MTT assay. In kind it is functional, cell-based. As to conditions: MDA-MB-435, 72 h. The gist of the method: as §3
Data set [23] deals with Voltage-gated inwardly rectifying potassium channel KCNH2 (Homo sapiens, UniProt Q12809). The experiment in a line: Inhibition of human ERG expressed in CHO cells at -80 mV holding potential by automated Qpatch electrophysiological assay.
Data set [24] is described as follows: Toxicity in SCID mouse xenografted with MDA-MB-231 cells assessed as animal death at 40 mg/kg, po qd for 21 days. To be noted: in vivo, dose 40 mg/kg/day, time 21 day, read-out: Activity. It is filed as organism-based. The gist of the method:
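SCID mice aged 5–6 weeks were injected subcutaneously with 100 μL of MDA-MB-231 cells resuspended at 5 × 10^7 per mL. When tumours reached 150–200 mm3, mice were randomised into groups of 3 or 6. Dosing was oral and daily, in sterile water with 25% PEG400 plus 5% DMSO. Side effects were checked daily and body weight every 3 days.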

The nature of data set [25]: Toxicity in SCID mouse xenografted with MDA-MB-231 cells assessed as change in body weight at 40 mg/kg, po qd for 15 days and measured every 3 days. In kind it is organism-based. As to conditions: in vivo, 360 h, dose 40 mg/kg/day, time 15 day.
Data set [26] can be described thus: Toxicity in SCID mouse xenografted with MDA-MB-231 cells assessed as animal death at 40 mg/kg, po qd for 15 days. As to conditions: in vivo, dose 40 mg/kg/day, time 15 day, read-out: Activity. It is filed as organism-based.
For data set [27], the system named is MDA-MB-231. The experiment in a line: Antitumor activity against human MDA-MB-231 cells xenografted in SCID mouse assessed as tumor growth inhibition at 40 mg/kg, po qd for 15 days and measured every 3 days. In kind it is functional. As to conditions: MDA-MB-231, po, 360 h, time 15 day. In a few lines:
as §2

Chain of Voltage-gated inwardly rectifying potassium channel KCNH2 (Q12809 whole entry): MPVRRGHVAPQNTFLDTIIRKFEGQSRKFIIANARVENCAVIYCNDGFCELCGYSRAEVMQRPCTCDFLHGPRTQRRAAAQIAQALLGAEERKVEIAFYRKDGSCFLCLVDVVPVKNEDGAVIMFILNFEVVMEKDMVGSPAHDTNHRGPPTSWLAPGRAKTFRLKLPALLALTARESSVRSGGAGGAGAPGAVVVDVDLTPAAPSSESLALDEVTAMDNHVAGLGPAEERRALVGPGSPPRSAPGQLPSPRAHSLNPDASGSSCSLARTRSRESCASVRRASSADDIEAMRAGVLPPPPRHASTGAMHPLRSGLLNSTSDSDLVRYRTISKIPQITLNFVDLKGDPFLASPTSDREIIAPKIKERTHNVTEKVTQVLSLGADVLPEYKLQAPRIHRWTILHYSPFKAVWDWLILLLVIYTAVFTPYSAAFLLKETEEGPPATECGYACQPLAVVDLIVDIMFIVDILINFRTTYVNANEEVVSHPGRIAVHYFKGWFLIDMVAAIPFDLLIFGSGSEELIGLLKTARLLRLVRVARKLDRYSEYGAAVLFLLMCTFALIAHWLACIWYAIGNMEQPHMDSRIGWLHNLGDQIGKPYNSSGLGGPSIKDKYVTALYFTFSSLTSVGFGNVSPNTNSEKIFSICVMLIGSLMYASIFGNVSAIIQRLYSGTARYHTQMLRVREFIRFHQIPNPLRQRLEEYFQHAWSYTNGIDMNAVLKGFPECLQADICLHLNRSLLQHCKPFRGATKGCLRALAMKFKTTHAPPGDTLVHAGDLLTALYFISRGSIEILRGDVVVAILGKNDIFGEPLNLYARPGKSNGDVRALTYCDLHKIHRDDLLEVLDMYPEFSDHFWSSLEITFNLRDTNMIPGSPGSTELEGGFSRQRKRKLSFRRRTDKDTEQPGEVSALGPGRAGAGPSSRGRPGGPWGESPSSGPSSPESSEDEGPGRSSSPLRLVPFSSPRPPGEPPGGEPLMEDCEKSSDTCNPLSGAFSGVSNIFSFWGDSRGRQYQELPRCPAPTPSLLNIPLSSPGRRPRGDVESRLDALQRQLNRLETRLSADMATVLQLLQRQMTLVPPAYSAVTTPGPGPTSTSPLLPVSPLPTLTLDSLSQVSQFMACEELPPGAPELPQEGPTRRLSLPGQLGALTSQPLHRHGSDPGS

As to `CCn1nc(C#Cc2cc(C(=O)Nc3ccc(CN4CCN(C)CC4)c(C(F)(F)F)c3)ccc2C)c2c(N)ncnc21`, the Activity result in [1], in [2], in [3], in data set [4] and in data set [5] was “Toxic” each time.

Usually IC50 stands for the concentration needed to halve the response being measured. As to `Cc1nc(Nc2ncc(C(=O)Nc3c(C)cccc3Cl)s2)cc(N2CCN(CCO)CC2)n1.O` [DASATINIB], the Activity result is “Active” in data set [6]; “Active” in data set [16]; “Active” in data set [21] (dose 40.0 mg/kg/day, time 21.0 day). The Activity is 92.97% in data set [7]; 2.45% in data set [9]; 0.34% in data set [10]; “Non-Toxic” in data set [13]; 4.24% in data set [17]. Also, the inhibition result in [8], in data set [14], in [15], in [18], in data set [19] and in data set [20] was “Active” each time. In addition, the half-maximal inhibitory concentration (IC50) in [11] was determined as 112 nM; in data set [12] it was 7500 nM; in [22], 5150 nM.

The term inhibition in vivo denotes the change of the read-out against control, counted positive when it falls. With `Cc1ccc(NC(=O)c2cccc(C(F)(F)F)c2)cc1C#Cc1nn(C2CCN(C)CC2)c2ncnc(N)c12`, the IC50 in [11] is 13 nM; in data set [12], more than 10000 nM; in data set [23], 600 nM; in data set [22], 80 nM. Besides, in [13], the Activity was -3.1%. Besides, the mortality at 504 h in data set [24] turned out to be 0%. The inhibition in vivo at 40 mg/kg/day in data set [21] (MDA-MB-231, po, 504 h, time 21 day) was found to be 90.7%.

Turning to `Cc1ccc(NC(=O)c2cccc(C(F)(F)F)c2)cc1C#Cc1nn(C[C@H](C)CO)c2ncnc(N)c12`, in [25], the Activity is on record as -8.2%. Besides, the 50% inhibitory concentration (IC50) in [11] is 10 nM; in data set [12], more than 10000 nM; in [23], more than 30000 nM; in data set [22], 10 nM. Moreover, in data set [26], the mortality at 360 h was 0%. In addition, the inhibition in vivo at 40 mg/kg/day in data set [27] is 77.3%.
